ASAP1 GAP inh: blocks human ASAP1-stimulated Arf1 GTP hydrolysis; GDP FP detection; 360,000 compounds, 0.19% hits; Q9ULH1; inhibition, % at 16.5 µM; in the data active = inhibition above about 25%;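 also: 0% = vehicle with enzyme and substrate and 100% = no enzyme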
ARFGAP1 inhibitor: inhibits rat ARF GTPase activating protein 1; Arfgap1-stimulated ARF1 GTP hydrolysis, GDP FP detection; AID 651572; inhibition, % at 16.5 µM; Q62848; 360,000 compounds, 0.26% hits;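 active = inhibition above a per-plate limit, mean inhibition of low control wells plus 3 SD, cut at about 25% in these data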;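 also: 0% = DMSO wells with enzyme and 100% = wells lacking Arfgap1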
Target sequence (Q62848 1-136 limits assumed): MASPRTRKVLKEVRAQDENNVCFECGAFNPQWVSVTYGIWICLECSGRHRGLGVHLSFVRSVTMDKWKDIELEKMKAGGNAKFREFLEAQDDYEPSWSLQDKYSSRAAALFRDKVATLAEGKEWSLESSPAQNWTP
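Assay system: Rat Arfgap1 GAP domain (His6, aa 1-136), purified enzyme | Buffer or medium: HEPES 25 mM pH 7.5, NaCl 150 mM, MgCl2, DTT | Schedule: GTP hydrolysis reaction 2 h at 25 °C | Signal: FP of antibody-bound GDP Alexa 633 tracer, ex 620/em 688 nm | Measure: Percent inhibition of Arfgap1-stimulated GTP hydrolysis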
TDP2 absorb: blocks human TDP2 phosphodiesterase activity. O95551. 370,000 compounds, 0.34% hits. recombinant TDP2, T5PNP hydrolysis, p-nitrophenol absorbance 415 nm. inhibition, % at 12.8 µM. AID 720702;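 active = inhibition above the mean of all tested compounds plus 3 SD, set per campaign, cut at about 25% in these data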;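 also: 0% = DMSO with enzyme and 100% = buffer with substrate but no TDP2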
Target sequence (O95551 whole entry, looked up): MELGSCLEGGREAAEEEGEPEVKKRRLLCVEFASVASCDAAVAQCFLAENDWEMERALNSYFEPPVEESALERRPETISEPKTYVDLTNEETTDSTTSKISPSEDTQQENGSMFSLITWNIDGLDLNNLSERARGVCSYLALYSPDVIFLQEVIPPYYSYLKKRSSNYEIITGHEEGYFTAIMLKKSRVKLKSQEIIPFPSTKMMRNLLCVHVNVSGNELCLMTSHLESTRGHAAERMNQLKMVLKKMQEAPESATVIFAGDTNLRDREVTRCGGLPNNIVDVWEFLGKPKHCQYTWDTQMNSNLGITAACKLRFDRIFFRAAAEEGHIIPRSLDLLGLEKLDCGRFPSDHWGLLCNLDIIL
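Assay system: recombinant human TDP2 / Reagent: T5PNP substrate at 5 mM, a TopII-DNA adduct mimic / Measured by: epi absorbance from released p-nitrophenol / Evaluation: % inhibition relative to enzyme-containing and enzyme-free wells / Control set: enzyme-free and DMSO wells / Replicates: each compound tested once, singlicate / Schedule: enzyme reaction with compound for 2 h at 37 °C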
Casp6 inh: inhibitors of human caspase-6; 350,000 compounds, 0.53% hits; inhibition, % at 12.5 µM; purified caspase-6, Z-VEID-R110 cleavage fluorescence; AID 686996;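 active = mean inhibition across replicates at least about 35%, with every replicate also reaching that limit, limit read from the data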;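 also: 0% = median of neutral control wells and 100% = no fluorescence left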
LEDGF integ inh: blocks HIV-1 LEDGF/p75-dependent DNA integration; TR-FRET IN-LEDGF/p75 DNA integration, Eu/Cy5; inhibition, % at 3.7 µM; 370,000 compounds, 0.64% hits;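 active = inhibition above the screen-wide mean plus 3 SD, cut at about 13% in these data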;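 also: signal is the Cy5 over europium emission ratio at 671 and 618 nm; 0% = plate median of compound wells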
Starred values were filed as active, the others as inactive; . = not tested or not shown; ! = not confirmed by another sample. Hits are enriched below; roughly 1.3% of the tested compounds scored in any of these assays.

SMILES | ASAP1 GAP inh | ARFGAP1 inhibitor | TDP2 absorb | Casp6 inh | LEDGF integ inh
COc1ccc(OC)c(S(=O)(=O)NCC(c2cccs2)N2CCc3ccccc3C2)c1 (stereo unspecified) | -15.5 | -11.4 | 5.0 | 72.0* | -0.2
CC(C)NC(=O)N(C)C[C@H]1Oc2ccc(NC(=O)Nc3ccccc3)cc2C(=O)N([C@H](C)CO)C[C@H]1C | . | . | . | 2.9 | .
N#C/C(=C/c1cccn1-c1cccc(C(=O)O)c1)c1ccc(Cl)cc1 | -7.8 | -3.3 | 0.3 | 84.1* | -0.1
O=C(NCC1CCCO1)C(c1ccc(F)cc1)N(CC1CCCO1)C(=O)c1ccc(-c2ccccc2)[nH]1 (stereo unspecified) | -1.0 | 12.2 | -23.9 | 48.3* | 2.0
Cc1ccc2c(c1)c1c(n2CC(O)CNC(C)(C)C)CCCC1 (stereo unspecified) | 2.0 | 1.6 | 3.9 | 65.1* | 2.5
CCOC(=O)C1=C(C)Nc2ccccc2N/C1=N\S(=O)(=O)c1cc(C(=O)O)ccc1Cl | 3.3 | 5.2 | 2.9 | 36.6* | -2.1
N#CC(C#N)=Cc1cccn1-c1ccc(C(=O)O)cc1 | 2.2 | 5.5 | -10.2 | 71.2* | 6.5
O=C(Cc1ccc([N+](=O)[O-])cc1)c1c(O)cc(O)cc1O | 7.6 | -14.9 | 17.0 | 41.2* | 4.4
O=Cc1ccc(N2Cc3ccccc3C2)cc1 | 1.4 | -19.1 | -4.4 | 1.6 | 17.6*
COc1ccc(N=Cc2c(C)[nH][nH]c2=O)cc1 | 5.8 | 8.9 | -20.6 | 0.3 | -0.9
Nc1cccc2cc(S(=O)(=O)O)ccc12 | 1.5 | -10.2 | 27.0* | 64.3* | 39.2*
O=C(CSc1nnnn1-c1ccccc1)Nc1nsc(-c2ccccc2)n1 | -3.2 | -15.2 | 9.3 | . | -1.7
Cc1ccccc1NC(=O)NCCCN1CCN(C2CCCCC2)CC1 | -4.8 | -0.2 | -7.6 | . | -0.2
COc1ccc(Cl)cc1S(=O)(=O)n1cnc2ccccc21 | 1.3 | 8.7 | 3.0 | . | 0.9
CCN(CC)S(=O)(=O)c1ccc(/C=C/C(=O)OCC(=O)c2c(N)n(C)c(=O)n(C)c2=O)cc1 | -1.1 | -7.5 | 17.3 | 1.5 | -0.4
C/C=C(\C)C(=O)OC1CC(C)(C)C[C@H]2C3=CC[C@@H]4[C@@]5(C)CCC(O[C@@H]6O[C@@H](C(=O)O)[C@@H](O)C(O[C@@H]7OC[C@H](O)[C@@H](O)[C@@H]7O[C@@H]7OC(CO)C(O)[C@@H](O)[C@@H]7O)C6O[C@@H]6OC(CO)C(O)C(O)C6O)[C@@](C)(CO)[C@@H]5CC[C@]4(C)[C@]3(C)CC(O)[C@@]12CO (stereo partly specified) | 0.1 | -18.8 | 1.5 | 58.5* | 26.2*
CCN1CCN(c2ncnc3c2cnn3-c2ccccc2)CC1 | 12.8 | 1.8 | 1.6 | -6.4 | -2.1
CCOC(=O)/C(=C/C1=CC(=C/N(C)C)/C(=O)O1)C(C)=O | 6.3 | 10.1 | -2.4 | 2.2 | -1.4
O=C(O)c1c2c(nc3ccc(S(=O)(=O)N4CCC(C(=O)NCc5ccc(Cl)cc5)CC4)cc13)CCCC2 | 0.8 | -4.5 | 6.9 | 64.5* | -0.3
CCOC(=O)N1CCN(C(=O)C2CCC(CNS(=O)(=O)c3ccccc3)CC2)CC1 (stereo unspecified) | -9.1 | -5.3 | 5.4 | . | 1.4
O=C(O)c1ccccc1NS(=O)(=O)c1ccc(N/N=C/c2ccc(O)c(O)c2)c([N+](=O)[O-])c1 | 24.1 | 0.2 | -11.8 | 63.8* | 2.7
Cc1sc(NC(=S)NC(=O)c2ccco2)c(C#N)c1C | 0.4 | 6.7 | -28.4 | -3.4 | -3.9
O=C(CCN1C(=O)/C(=C\c2ccco2)SC1=S)Nc1ccc(C(=O)O)c(O)c1 | -6.2 | -6.2 | 1.6 | 73.0* | 69.9*
O=C(O)CCNc1cc(N2CCN(C(=O)c3ccco3)CC2)c2noc3c2c1C(=O)c1ccccc1-3 | 0.0 | 14.0 | 38.0* | 26.5 | -0.7
Cc1occc1C(=O)NCc1ccco1 | -7.1 | 6.1 | -7.3 | 40.8* | -3.1
SMILES | ASAP1 GAP inh | ARFGAP1 inhibitor | TDP2 absorb | Casp6 inh | LEDGF integ inh
O=C(NCc1ccco1)C12CN(Cc3ccccc3)CC1C(c1ccc([N+](=O)[O-])cc1)=NO2 (stereo unspecified) | 5.8 | 15.2 | 1.7 | -0.3 | 0.3
Cc1[nH][nH]c(=O)c1C(c1ccc(-c2ccc(Cl)c(Cl)c2)o1)c1c(C)[nH][nH]c1=O | 16.3 | 4.2 | 63.5* | . | 3.3
O=C(Nc1ccccc1)c1ccccc1OCc1cccc([N+](=O)[O-])c1 | 9.0 | 5.6 | -6.0 | 35.7* | -2.9
Cc1ccccc1/C=N/Nc1nc2ccccc2[nH]1 | -5.4 | -1.2 | -0.8 | -0.8 | -1.7
Oc1ccc(/C=N/Nc2ccnc3cc(Cl)ccc23)cc1O | -14.5 | 6.1 | -8.1 | 46.6* | -1.7
NC(=O)COc1ccc(-n2cnnn2)cc1 | -2.4 | 1.9 | 8.2 | 26.6 | 2.3
Cc1sc2c(c1C)c(=O)n(-c1cccc(C(F)(F)F)c1)c(=O)n2CC(=O)NCc1ccco1 | 2.9 | 5.5 | 10.6 | . | -2.7
O=C(O)/C(=C\c1cccc([N+](=O)[O-])c1)c1ccc(S(=O)(=O)N2CCCCC2)s1 | -13.9 | -4.8 | -5.0 | 40.8* | 4.1
COc1cccc(C2C3=C(N=c4s/c(=C\c5cccc(O)c5)c(=O)n42)c2ccccc2CC3)c1OC (stereo unspecified) | 5.6 | 11.0 | 2.1 | -1.2 | -0.3
O=c1cc(-c2ccc(O)c(O)c2)oc2cc(O)c([C@@H]3O[C@H](CO)[C@@H](O)[C@H](O)[C@H]3O)c(O)c12 | -11.7 | 13.4 | -2.8 | 5.8 | 57.1*
C[C@@H](CCCCC1(C)OCCO1)CCC(=O)N(c1ccccc1)c1ccccc1 | . | . | -1.4 | . | -1.3
O=C(O)c1ccccc1NS(=O)(=O)c1ccc(NN=Cc2cccc(Cl)c2)c([N+](=O)[O-])c1 | -10.8 | -5.7 | -6.0 | 62.4* | 1.7
O=C(N/N=C/c1cc(Cl)cc([N+](=O)[O-])c1O)c1ccc2c(c1)OCO2 | -3.6 | -12.2 | -5.5 | 1.4 | -7.2
CCCCOC(=O)Cn1c(-c2ccccc2)nc2ccccc2c1=O | -2.9 | 1.6 | -8.6 | . | -1.5
CCN(C(=O)COC(=O)CNC(=O)c1ccc2ccccc2c1)C1CCS(=O)(=O)C1 (stereo unspecified) | -4.8 | 8.0 | 0.1 | 47.3* | 4.0
Cc1nc2c(-c3ccc(F)cc3)cnn2c2c1CCC2 | -8.2 | 2.9 | -2.4 | 55.9* | 1.5
CC1=CCC(C(=O)O)C(C(=O)NC2CCCCC2)C1 (stereo unspecified) | 2.4 | 2.5 | 2.8 | 40.9* | 3.2
FC(F)(F)c1ccc(N2CCOCC2)c(Nc2nc3ccccc3n3cnnc23)c1 | . | . | . | 4.4 | .
CCCCSCc1[nH]c(=O)[nH]c1C(=O)CCCCC(=O)OCC | -14.6 | -0.3 | 6.2 | . | 9.9
Nc1cc(=O)[nH]c(SCC(=O)Nc2cc(Cl)cc(Cl)c2)n1 | 7.2 | -5.1 | 10.1 | . | 1.1
CCCc1cc(=O)oc2cc(C)c(CN3CCCC3)c(O)c12 | -3.4 | -2.9 | 3.8 | . | 13.4*
CCOC(=O)C1CCCN(C(=O)c2cccc(S(=O)(=O)N(C)c3ccc(OC)cc3)c2)C1 (stereo unspecified) | -6.1 | 3.8 | -0.8 | -85.1 | 0.6
COc1ccc(/C=C2\SC(=O)NC2=S)cc1OC | 10.2 | -1.7 | 0.9 | 45.3* | -1.6
C[C@H](CO)N1C[C@H](C)[C@@H](CN(C)S(=O)(=O)c2ccccc2F)Oc2ncc(C#Cc3cccnc3)cc2C1=O | -13.1 | 0.1 | 2.1 | 36.1*! | -3.4
CN=c1sc(C(=O)Nc2ccccc2)c(C)n1C | -5.9 | -16.2 | 2.8 | -5.4 | 0.3
Cn1c(N=Nc2ccccc2)nc2ccccc21 | 1.7 | -16.4 | -11.8 | 39.1* | 12.2
